High-throughput results deposited in PubChem by Broad Institute.
CDK5 inh: CDK5/p35 (human) kinase inhibition. AID 488839. 0.01% of 330,000 active. Q00535+Q15078. Recombinant CDK5/p35, ADP-Glo luminescence, 60 min. inhibition, % at 10 µM;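 active means highest replicate inhibition of at least 50% and at least 75% of replicates reaching 50%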;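 further: plate controls were DMSO neutral control for no effect and GW8510 at 10 µM for full effect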
STK33 kinase inh: inhibitors of human STK33 kinase; Q9BYT3; purified STK33, MBP phosphorylation, ADP-Glo luminescence; inhibition, % at 10 µM; 0.073% of 320,000 active;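 active means inhibition at or above 25%, using the most active replicate where run in duplicate; inactive means inhibition below 25%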
Target sequence (Q9BYT3 whole entry, looked up): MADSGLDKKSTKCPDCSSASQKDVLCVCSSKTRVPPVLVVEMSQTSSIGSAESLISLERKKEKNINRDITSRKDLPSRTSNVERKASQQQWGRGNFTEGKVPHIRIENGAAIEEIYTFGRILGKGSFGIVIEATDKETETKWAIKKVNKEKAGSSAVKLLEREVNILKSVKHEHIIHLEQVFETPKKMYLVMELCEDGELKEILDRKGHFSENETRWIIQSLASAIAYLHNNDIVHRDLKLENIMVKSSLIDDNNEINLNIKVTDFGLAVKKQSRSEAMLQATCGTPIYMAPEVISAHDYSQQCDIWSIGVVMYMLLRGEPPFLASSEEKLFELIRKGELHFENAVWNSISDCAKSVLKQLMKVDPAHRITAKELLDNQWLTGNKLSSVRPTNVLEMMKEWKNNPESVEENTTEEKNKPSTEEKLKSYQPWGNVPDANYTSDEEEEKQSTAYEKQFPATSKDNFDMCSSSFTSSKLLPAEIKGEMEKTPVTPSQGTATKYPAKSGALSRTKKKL
GSK3beta inhib: blocks human GSK3beta kinase activity. P49841. GST-GSK3beta kinase, ADP-Glo luminescence, 60 min; stronger effect = lower value. activity score (negative = inhibition), % at 10 µM. 0.038% of 300,000 active;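 active means more than half of replicate wells score below -50%, meaning over 50% inhibition versus plate controls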;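 further: 0% = median DMSO wells and -100% = median GW8510 positive control wells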
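Test system: GST-tagged human GSK3beta kinase, cell-free; evaluation: activity score scaled between in-plate DMSO and GW8510 controls; measured by: ADP-Glo luminescence; incubation: 60 min reaction, RT; benchmarks: DMSO and 20 µM GW8510; reagent: peptide substrate plus 25 µM ATP (final); medium: Tris/MgCl2 kinase buffer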
Dyrk1A ADPGlo: inhibitors of rat Dyrk1A kinase; 0.43% of 310,000 active; inhibition, % at 12.5 µM; Q63470; ADP-Glo luminescence, NFATc1 peptide; in the data active means inhibition above about 50%;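 further: plate controls were vehicle with enzyme for no effect and no enzyme for full effect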
GSK3 alpha inh: blocks human GSK-3 alpha kinase; P49840; ADP-Glo luminescence, 60 min; inhibition, % at 10 µM; 0.1% of 320,000 active; AID 2650;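 active means more than half of replicates show inhibition above 20%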;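 further: GST-tagged GSK-3 alpha with peptide substrate and 25 µM ATP; 0% = DMSO neutral wells and 100% = GW8510 positive control wells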
* = called active by the depositor; x = no result shown. The full list was thinned out, with hits kept by preference.

SMILES | CDK5 inh | STK33 kinase inh | GSK3beta inhib | Dyrk1A ADPGlo | GSK3 alpha inh
O=c1c2ccccc2oc2ccc(NCCCN3CCOCC3)cc12 | 2.7 | 50.0* | 2.0 | 5.0 | 2.7
CSc1nc(SCC(=O)NCC2CCCO2)c2c3c(sc2n1)CN(C)CC3 (centres undefined) | x | 2.4 | -29.2 | x | 57.5*
O=C(O)c1cnn2c(-c3ccc(F)cc3)ccnc12 | 2.6 | -1.0 | -1.6 | -1.6 | -0.7
Cc1cccc(N=c2oc3cc(O)ccc3cc2C(N)=O)c1 | 0.7 | 19.1 | 0.4 | -5.6 | 55.8*
Cc1ccc(C)c(NC(=O)C2CCCN2S(=O)(=O)c2ccc3c(c2)n(C)c(=O)c(=O)n3C)c1 (centres undefined) | 0.3 | -3.0 | 5.6 | 1.9 | -0.7
COc1ccc2cc(C(N)=O)c(=Nc3ccc(C)cc3)oc2c1 | 1.1 | 0.5 | 5.9 | 30.8 | -0.4
CN(C)/C=C/C(=O)c1ccc2noc(-c3cccc(F)c3)c2c1 | -3.6 | 35.2* | 3.6 | 19.4 | 2.8
CCC(C(=O)Nc1ccc2[nH]ncc2c1)c1ccccc1 (centres undefined) | 4.4 | 26.0* | 1.9 | 25.7 | 12.1
CC1(C)CC(=O)C=C(Nc2cc(-c3ccccc3)[nH]n2)C1 | 1.8 | 0.3 | -53.8* | 5.6 | 49.4
CC1(CCC(=O)N2CCCC(N3CCN(c4ccc(F)cc4)CC3)C2)CC1 (centres undefined) | -2.3 | -1.0 | -0.1 | 0.1 | -0.8
COC(=O)CNc1c(-c2ccccc2)nc2ccc(Br)cn12 | -0.7 | 1.1 | -3.6 | -2.9 | 0.9
COc1ccc(OC)c(CCNC(=O)CCc2nnc3ccc(N4CCCC4)nn23)c1 | 0.3 | 0.1 | 0.5 | 0.3 | x
Cn1c(CCNS(=O)(=O)c2ccccc2)nnc1SCc1cccnc1 | 1.7 | -0.5 | -2.5 | 4.6 | -0.2
C#CCOCCOCCOCCNc1nc(N2CCN(C(=O)CCCCCCCCCCNC(=O)[C@H]([C@@H](C)CC)n3cc(CCCCN=C(N)N)nn3)CC2)nc(N2CCN(C(=O)CCCCCCCCCCNC(=O)[C@H]([C@@H](C)CC)n3cc(CCCCN=C(N)N)nn3)CC2)n1 | x | 30.8* | x | x | 7.4
Nc1ncnc2c1ncn2C1O[C@H](CO)[C@@H](O)[C@@H]1O (some centres undefined) | 1.5 | 2.7 | x | 15.3 | 0.3
CC(C)(NS(=O)(=O)OCC(Cl)(Cl)Cl)c1ccccc1 | 0.4 | -1.1 | 1.3 | 9.4 | -1.9
C=CCN1C(=O)c2ccc(C(=O)N(CC)CC(=O)Nc3c(F)cccc3F)cc2C1=O | 0.8 | -1.2 | -1.2 | -6.5 | -1.2
COc1ccccc1C(=O)NC(=O)COC(=O)CNC(=O)c1ccccc1 | 1.4 | x | -1.8 | 1.3 | -4.3
CCCn1c(NCc2ccco2)nc2c1c(=O)n(C)c(=O)n2C | 1.2 | -1.6 | -6.8 | -2.3 | 0.1
CCCCCCCCCCC[N+](C)(C)CC/C=C1/c2ccccc2Sc2ccc(Cl)cc21 | 2.0 | 30.9* | -5.0 | 1.1 | 6.3
O=C(Nc1nccs1)c1ccc(N2CCOCC2)c([N+](=O)[O-])c1 | 1.3 | 25.5* | -7.8 | 16.2 | 3.8
COc1cccc(/C=C2/Sc3ccc(C(=O)NCCCN4CCCC4)cc3NC2=O)c1 | 19.9 | 10.5 | -83.1* | 20.4 | 83.8*
CCn1nc(C)c(NS(=O)(=O)c2ccccc2)c1C | 0.3 | 0.0 | -0.5 | -4.3 | 0.2
O=C(O)CCNC1C=CS(=O)(=O)C1 (centres undefined) | 0.5 | 0.7 | -5.9 | -6.7 | 4.6
COc1cccc(/C=C2/Sc3ccc(C(=O)NCCN4CCCC4)cc3NC2=O)c1 | 11.0 | 0.9 | -67.4* | 17.6 | 0.9
SMILES | CDK5 inh | STK33 kinase inh | GSK3beta inhib | Dyrk1A ADPGlo | GSK3 alpha inh
CCCc1cc(-c2[nH]ncc2-c2ccc3c(c2)OCCCO3)c(O)cc1O | -4.7 | 2.0 | -3.2 | 58.4* | 2.2
Cc1nc(NC(=O)c2ccccc2)sc1-c1csc(NCc2ccccc2)n1 | 0.0 | -1.8 | -3.7 | 5.3 | 2.6
COc1ccc(-c2onc3ccc(Br)cc23)cc1 | -0.6 | 1.3 | 1.9 | 2.5 | -2.0
c1coc(C2Nc3ccccc3-c3nc4ccccc4n32)c1 (centres undefined) | 2.9 | 36.3* | 0.2 | 6.2 | 5.4
Cc1ccccc1CSc1nnc(-c2ccncc2)o1 | -0.4 | -0.9 | -55.1* | 28.6 | 53.4*
CCS(=O)(=O)c1ncc(CO)n1CCc1ccccc1 | -0.4 | -0.7 | -0.1 | 0.6 | 0.3
O=C(c1ccc(F)cc1)C1CCN(C(=S)NCC2CCCO2)CC1 (centres undefined) | -2.3 | 0.7 | 1.4 | -2.1 | 0.4
Cc1cc(C)cc(-n2cc(C(=O)O)c(=O)cc2C)c1 | 0.4 | 0.0 | -4.1 | -2.5 | -1.6
